Here are results for seven compounds from ChEMBL document CHEMBL1121655, “Methylangelicins: new potential agents for the photochemotherapy of psoriasis. Structure-activity study on the dark and photochemical interactions with DNA” (J Med Chem, 1981).

In data set [1] the test system is Nucleic Acid. The data set is described as follows: Compound was evaluated for rate constant in the calf thymus DNA. The format is functional. Conditions: Bos taurus. A digest of the protocol:
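DNA at 2.3×10^-3 M in 2×10^-3 M NaCl and 1×10^-3 M EDTA with 3×10^-5 M labeled furocoumarin. Irradiated at 365 nm, 1.07×10^16 quanta s^-1 mL^-1, for increasing times in a thermostatted bath. Complexed fraction at time 0 taken from dialysis at 2 mM NaCl with ligand:nucleotide 1:76.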

Data set [2] deals with Nucleic Acid. Kind of data set: (§1) Compound was evaluated for association constant in the calf thymus DNA. The format is functional. Particulars: Bos taurus. The method, boiled down: (§2)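 Equilibrium dialysis at 25 ± 0.05 °C in the dark, 12 h with shaking, across a cellophane membrane. Tritiated angelicin at slightly below its water solubility in 0.02 M NaCl with 1 mM EDTA, against DNA at 3×10^-3 to 3×10^-4 M. Both phases counted by scintillation to give r and c. K and n fitted iteratively to the McGhee–von Hippel equation.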

For data set [3], the system named is Ehrlich. Kind of data set: Compound was evaluated for the inhibition of RNA synthesis in Ehrlich Ascites tumor cells by irradiation (365 nm) at 1.9 x 10 e-5M. It counts as functional. A digest of the protocol: (§3)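 Ehrlich ascites cells, 2×10^7 cells/mL in Hank's solution, on ice with 1.9×10^-5 M compound, irradiated by HPW 125 lamp at 20 cm (2.02×10^16 quanta/s). Then 2×10^6 cells pulsed 15 min at 37 °C with 1 μCi [3H]thymidine (DNA) or [3H]uridine (RNA). TCA-insoluble counts as % of untreated. Each dose at least in duplicate. D50 = UV dose giving 50% inhibition.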

Data set [4] concerns Ehrlich. Kind of data set: Compound was evaluated for the inhibition of DNA synthesis in Ehrlich Ascites tumor cells by irradiation (365 nm) at 1.9 x 10 e-5M. It counts as functional. The method, boiled down: as §3
The nature of data set [5]: Water solubility (solubility in mol/L). It counts as ADME. Conditions: read-out: S.
Data set [6] has as its system Nucleic Acid. The description is as §1. The format is nucleic-acid assay. Conditions: Bos taurus. A digest of the protocol: as §2

Structures are written as SMILES. In brackets after ≈: the same amount, converted by molar mass.

As to `Cc1cc2occc2c2oc(=O)ccc12`, the Rate constant with Nucleic Acid [1] turned out to be 0.034 min⁻¹. Moreover, the K with Nucleic Acid [2] was 1560. Besides, the D50 was determined as 8.3e+18 quanta with Ehrlich [3] and 9.1e+18 quanta with Ehrlich [4]. In data set [5], the solubility came to 4.5 µg/mL (≈ 22.5 µM).

For `O=c1ccc2cc3ccoc3cc2o1` [PSORALEN], the results for the D50 with Ehrlich [3] and in the data set with Ehrlich [4] were 1.4e+19 quanta and 9.1e+18 quanta, respectively.

For the compound `Cc1cc2c(ccc3c(C)cc(=O)oc32)o1`, the K with Nucleic Acid [6] was found to be 1450. In addition, the results for the D50 with Ehrlich [3] and in the data set on Ehrlich [4] were 1.35e+19 quanta and 1.09e+19 quanta, respectively.

In the case of `O=c1ccc2ccc3occc3c2o1` [ANGELICIN], the Rate constant in the data set with Nucleic Acid [1] is 0.011 min⁻¹. The same compound had a K in the data set with Nucleic Acid [2] of 560. The D50 worked out at 2.33e+19 quanta in the data set on Ehrlich [3] and 2.5e+19 quanta in the data set with Ehrlich [4]. The solubility in data set [5] was determined as 20 µg/mL (≈ 107 µM).

Consider `Cc1cc2c(ccc3ccc(=O)oc32)o1`, for which, in the data set with Nucleic Acid [1], the Rate constant came to 0.021 min⁻¹. This compound gave a K in the data set on Nucleic Acid [2] of 1200. Moreover, the values for the D50 in the data set on Ehrlich [3] and in the data set with Ehrlich [4] were 1.74e+19 quanta and 1.66e+19 quanta, respectively. Besides, the solubility in data set [5] is 12 µg/mL (≈ 59.9 µM).

For the compound `Cc1cc(=O)oc2c1ccc1occc12`, the Rate constant in the data set on Nucleic Acid [1] came out at 0.016 min⁻¹. In addition, the K in the data set with Nucleic Acid [2] stood at 1400. Also, the D50 is 1.81e+19 quanta in the data set on Ehrlich [3] and 2.4e+19 quanta in the data set with Ehrlich [4]. The solubility in data set [5] turned out to be 4 µg/mL (≈ 20 µM).

Compound `Cc1cc2c(cc(C)c3ccc(=O)oc32)o1` displayed a Rate constant in the data set with Nucleic Acid [1] of 0.027 min⁻¹. The same compound registered a K with Nucleic Acid [2] of 1750. Further, the results for the D50 in the data set on Ehrlich [3] and in the data set with Ehrlich [4] were 6.6e+18 quanta and 1.38e+19 quanta, respectively. Besides, the solubility in data set [5] came out at 3 µg/mL (≈ 14 µM).
